In ChEMBL document CHEMBL1121556, “Structure-activity relationships in a series of newly synthesized 1-amino-substituted ellipticine derivatives” (J Med Chem, 1980):
One block for each molecule: values may come before it.

Key:
[1] = test system: Mus musculus; experiment: In vivo acute toxicity (lethal dose) against mice by intraperitoneal administration; assay type: organism-based; conditions: ip
Summary of the method: (§1)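 Mice (ICFW, C3H or B6D2 F1; 6-8 weeks; 22-24 g) in five groups of six. Drug dissolved in acidified saline (equimolar acetic acid) and given as a single ip or iv dose of 2, 5, 10, 25 or 50 mg/kg. Mortality observed over 30 days to set the lethal dose (LD100) and the highest nonlethal dose (LD0).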

[2] = test system: Friend leukemia cells (Mus musculus); experiment: In vitro concentration required for growth inhibition of murine Friend leukemia cell; conditions: read-out: ID50 (the source's name)
[3] = test system: Mus musculus; experiment: In vivo acute toxicity (lethal dose) against mice by intravenous administration; assay type: organism-based; summary of the method: as §1
[4] = test system: Mus musculus; experiment: In vivo acute toxicity (nonlethal dose) against mice by intraperitoneal administration; assay type: organism-based; conditions: ip; summary of the method: as §1
[5] = test system: Mus musculus; experiment: In vivo acute toxicity (nonlethal dose) against mice by intravenous administration; assay type: organism-based; summary of the method: as §1
[6] = test system: Mus musculus; experiment: In vivo evaluation for the antitumor activity on L1210 leukemia cells at the dose 15 mg/kg administered intraperitoneally estimated as increase in life span; assay type: functional; conditions: L1210, ip, route intraperitoneal
[7] = test system: Mus musculus; experiment: In Vivo evaluation for the antitumor activity on grafted tumor friend cells at the dose 20 mg/kg and Increase in the life span was determined; assay type: functional
Summary of the method: (§2)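 Friend tumor cells, 10^6, injected iv into syngeneic mice. Mice randomized in groups of 16. Drug dissolved in acidified saline (equimolar acetic acid) and given as a single iv dose 3 days after inoculation. Median survival time recorded. %ILS = (treated median survival − control median survival)/control median survival × 100.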

[8] = test system: Nucleic Acid; experiment: (§3) Apparent association constant towards DNA at concentration of 10e-7/M; assay type: nucleic-acid assay; conditions: Bos taurus
Summary of the method: (§4)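 Association constants for DNA binding were derived from absorption changes of calf thymus DNA at 6 × 10^-7 M, expressed as mononucleotide concentration. The buffer was 50 mM Tris-HCl, pH 7.4, with 0.1 M NaCl.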

[9] = test system: Mus musculus; experiment: In Vivo antitumor activity on grafted tumor friend cells at the dose 20 mg/kg and decrease in intravenous 10 e 6 cells and median survival time; assay type: functional; summary of the method: as §2
[10] = test system: Nucleic Acid; experiment: B app constant towards DNA; assay type: nucleic-acid assay; conditions: Bos taurus; summary of the method: as §4
[11] = test system: Mus musculus; experiment: In vivo antitumor activity on L1210 leukemia cells at the dose 15 mg/kg administered intraperitoneally estimated as range of deaths; assay type: functional; conditions: route intraperitoneal
[12] = test system: Mus musculus; experiment: In vivo evaluation for the antitumor activity on L1210 leukemia cells at the dose 15 mg/kg administered intraperitoneally estimated as Mean survival time; assay type: functional; conditions: route intraperitoneal
[13] = test system: Mus musculus; experiment: In vivo evaluation of antitumor activity on L1210 leukemia cells at the dose 5 mg/kg administered intraperitoneally 1 day after 10 e5 L1210 leukemia cells and Mean survival time; assay type: functional; conditions: route intraperitoneal
[14] = test system: Mus musculus; experiment: In Vivo antitumor activity on grafted tumor friend cells at the dose 5 mg/kg and decrease in intravenous 10 e 6 cells and median survival time; assay type: functional; summary of the method: as §2
[15] = test system: Mus musculus; experiment: In Vivo evaluation for the antitumor activity on grafted tumor friend cells at the dose 5 mg/kg and Increase in the life span; assay type: functional; summary of the method: as §2
[16] = test system: Mus musculus; experiment: In vivo antitumor activity on L1210 leukemia cells at the dose 5 mg/kg administered intraperitoneally 1 day after 10 e5 L1210 leukemia cells and range of deaths; assay type: functional; conditions: route intraperitoneal
[17] = test system: Mus musculus; experiment: In vivo evaluation of antitumor activity on L1210 leukemia cells at the dose 5 mg/kg administered intraperitoneally 1 day after 10 e5 L1210 leukemia cells and increase in life span;; assay type: functional; conditions: L1210, ip, 24 h, route intraperitoneal
[18] = test system: Mus musculus; experiment: In vivo evaluation of antitumor activity on L1210 leukemia cells at the dose 15 mg/kg administered intraperitoneally 1 day after 10 e5 L1210 leukemia cells and Mean survival time; assay type: functional; conditions: route intraperitoneal
[19] = test system: Mus musculus; experiment: In vivo antitumor activity on L1210 leukemia cells at the dose 15 mg/kg administered intraperitoneally 1 day after 10 e5 L1210 leukemia cells and range of deaths; assay type: functional; conditions: route intraperitoneal
[20] = test system: Mus musculus; experiment: In vivo evaluation of antitumor activity on L1210 leukemia cells at the dose 15 mg/kg administered intraperitoneally 1 day after 10 e5 L1210 leukemia cells and increase in life span; assay type: functional; conditions: L1210, ip, 24 h, route intraperitoneal
[21] = test system: Mus musculus; experiment: In vivo evaluation of antitumor activity on L1210 leukemia cells at the dose 5 mg/kg administered intraperitoneally 1 day after 10 e5 L1210 leukemia cells and Mean survival time; conditions: route intraperitoneal
[22] = test system: Mus musculus; experiment: In vivo evaluation of antitumor activity on L1210 leukemia cells at the dose 15 mg/kg administered intraperitoneally 1 day after 10 e5 L1210 leukemia cells and increase in life span;(P<0.001); assay type: functional; conditions: L1210, ip, 24 h, route intraperitoneal
[23] = test system: Nucleic Acid; experiment: as §3; assay type: nucleic-acid assay; conditions: Bos taurus; remark: listed apart in the source
Summary of the method: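 Apparent association constant from absorption changes of 6 × 10^-7 M calf thymus DNA (as mononucleotide concentration) in 50 mM Tris-HCl, pH 7.4, 0.1 M NaCl.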

[24] = test system: Mus musculus; experiment: In Vivo antitumor activity on grafted tumor friend cells at the dose 5 mg/kg and decrease in intravenous 10 e 6 cells and median survival time was determined; assay type: functional; summary of the method: as §2
[25] = test system: Nucleic Acid; experiment: Apparent association constant towards DNA at concentration of 10e-7/M.; assay type: nucleic-acid assay; conditions: Bos taurus; summary of the method: as §4
[26] = test system: Nucleic Acid; experiment: Apparent association constant towards DNA at concentration of 10 E-7/M; assay type: nucleic-acid assay; conditions: Bos taurus; summary of the method: as §4
[27] = test system: Mus musculus; experiment: In vivo leukemia cells at the dose 2.5 mg/kg administered intraperitoneally 1 day after 10 e5 L1210 leukemia cells and Mean survival time; assay type: functional; conditions: route intraperitoneal
[28] = test system: Mus musculus; experiment: In vivo antitumor activity on L1210 leukemia cells at the dose 2.5 mg/kg administered intraperitoneally 1 day after 10 e5 L1210 leukemia cells and range of deaths; assay type: functional; conditions: route intraperitoneal
[29] = test system: Mus musculus; experiment: In vivo evaluation of antitumor activity on L1210 leukemia cells at the dose 2.5 mg/kg administered intraperitoneally 1 day after 10 e5 L1210 leukemia cells and increase in life span; assay type: functional; conditions: L1210, ip, 24 h, route intraperitoneal

Structure (SMILES): COc1ccc2[nH]c3c(C)c4ccnc(NCCCN5CCN(CCCN)CC5)c4cc3c2c1
LD100 [1]: 50 mg/kg | IC50 [2]: 0.2 µM | LD100 [3]: 2.5 mg/kg | LD0 [4]: 25 mg/kg | LD0 [5]: < 1 mg/kg

Structure (SMILES): CCN(CC)CCCNc1nccc2c(C)c3[nH]c4ccc(OC)cc4c3c(C)c12 [RETELLIPTINE]
ILS at 15 mg/kg [6]: 134% | LD100 [1]: 60 mg/kg | ILS at 20 mg/kg [7]: 24.7% | K app [8]: 3.15e+07 M⁻¹ | MST [9]: 10.6 days | IC50 [2]: 0.3 µM | LD100 [3]: 60 mg/kg | LD0 [4]: 15 mg/kg | LD0 [5]: 20 mg/kg | Bapp [10]: 0.16 | Range of deaths [11]: 35 days | MST [12]: 25 days

Structure (SMILES): COc1ccc2[nH]c3c(C)c4ccnc(Nc5ccc(NS(C)(=O)=O)cc5)c4cc3c2c1
IC50 [2]: 2 µM

Structure (SMILES): COc1ccc2[nH]c3c(C)c4ccnc(NCCN)c4cc3c2c1
MST [13]: 13.8 days | LD100 [1]: 10 mg/kg | K app [8]: 3.3e+07 M⁻¹ | MST [14]: 10.1 days | IC50 [2]: 0.1 µM | ILS at 5 mg/kg [15]: 18.8% | Range of deaths [16]: 20 days | ILS at 5 mg/kg [17]: 8.7% | LD0 [4]: 5 mg/kg | Bapp [10]: 0.135

Structure (SMILES): CCN(CC)CCCC(C)Nc1nccc2c(C)c3[nH]c4ccc(OC)cc4c3cc12 (centres undefined)
LD100 [1]: 30 mg/kg | MST [18]: 12.5 days | IC50 [2]: 0.5 µM | Range of deaths [19]: 14 days | ILS at 15 mg/kg [20]: 8.7% | LD0 [4]: 1.5 mg/kg

Structure (SMILES): CCN(CC)CCCNc1nccc2c(C)c3[nH]c4ccc(O)cc4c3cc12
LD100 [1]: 15 mg/kg | ILS at 20 mg/kg [7]: 29.4% | MST [21]: 16 days | ILS at 15 mg/kg [22]: 49.5% | IC50 [2]: 0.02 µM | Range of deaths [19]: 18 days | LD100 [3]: 15 mg/kg | K app [23]: 3.7e+07 M⁻¹ | LD0 [4]: 5 mg/kg | LD0 [5]: 5 mg/kg | MST [24]: 11 days | Bapp [10]: 0.11

Structure (SMILES): Cc1c2ccnc(NCCN(C)C)c2cc2c1[nH]c1ccc(O)cc12
LD100 [1]: 5 mg/kg | MST [27]: 16 days | Range of deaths [28]: 20 days | ILS at 2.5 mg/kg [29]: 26% | IC50 [2]: 0.03 µM | LD0 [4]: 2.5 mg/kg

Second part, the molecule after the results:

IC50 [2]: 2 µM
Structure (SMILES): CCN(CC)CCCNc1nccc2c(C)c3[nH]c4ccc(OCc5ccccc5)cc4c3cc12

IC50 [2]: 0.5 µM | K app [25]: 4.5e+07 M⁻¹ | Bapp [10]: 0.15
Structure (SMILES): COc1ccc2[nH]c3c(C)c4ccnc(NCCCCCN)c4cc3c2c1

IC50 [2]: 5 µM | K app [25]: 4e+07 M⁻¹ | Bapp [10]: 0.13
Structure (SMILES): COc1ccc2[nH]c3c(C)c4ccnc(NCCCCN)c4cc3c2c1

IC50 [2]: 0.3 µM
Structure (SMILES): Cc1c2cc[n+](C)cc2c(C)c2c1[nH]c1ccc(O)cc12 [ELLIPTINIUM]

IC50 [2]: 0.2 µM | K app [26]: 3.05e+07 M⁻¹ | Bapp [10]: 0.07
Structure (SMILES): COc1ccc2[nH]c3c(C)c4ccnc(NCCCN)c4cc3c2c1

IC50 [2]: 30 µM
Structure (SMILES): COc1ccc2[nH]c3c(C)c4ccnc(N5CCCCC5)c4cc3c2c1
